In the library only some 1.3% were active in any assay of this set; here they are far more common.
DDE Tn7 FP inh: disrupts Tn7 cyclic peptide binding to fibrin D-Dimer-E complex; P02675; AID 720508; FP displacement of FITC-Tn7 peptide from fibrin DD(E); 0% = median of compound wells per plate; 370,000 tested, 0.13% active; inhibition, % at 8.3 µM;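 active = inhibition above the mean of compounds falling within the control limits plus 3 SD of them, cut at about 14% in these data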
Target sequence (P02675 whole entry, looked up): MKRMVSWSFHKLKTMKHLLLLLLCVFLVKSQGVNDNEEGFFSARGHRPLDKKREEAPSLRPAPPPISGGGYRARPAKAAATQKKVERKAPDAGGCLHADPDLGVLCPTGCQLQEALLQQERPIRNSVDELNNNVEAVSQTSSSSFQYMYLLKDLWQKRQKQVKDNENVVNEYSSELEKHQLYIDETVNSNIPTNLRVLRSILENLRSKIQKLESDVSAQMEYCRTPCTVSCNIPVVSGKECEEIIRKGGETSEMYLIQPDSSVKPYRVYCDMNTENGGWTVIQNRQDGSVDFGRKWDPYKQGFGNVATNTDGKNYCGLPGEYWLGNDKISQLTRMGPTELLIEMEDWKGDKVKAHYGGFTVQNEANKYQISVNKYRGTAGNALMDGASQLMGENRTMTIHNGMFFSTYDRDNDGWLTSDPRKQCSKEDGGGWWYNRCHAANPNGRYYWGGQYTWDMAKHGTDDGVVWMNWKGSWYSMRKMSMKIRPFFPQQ
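Assay system: Human clot-derived fibrin DD(E) complex | Buffer or medium: Tris/NaCl/CaCl2 buffer, pH 7.8 | Repeats: One replicate per compound | Benchmarks: Aha-Tn7 high control | Measure: % inhibition scaled between sample-field median and high-control FP | Schedule: 10 min plus 3 h, room temperature | Signal: Fluorescence polarization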
CendR NRP1 mod: NRP-1/CendR interaction modulation; inhibition, % at 25 µM; 360,000 tested, 0.85% active; O14786; AID 602438; FAM-RPARPAR peptide binding to NRP-1, fluorescence polarization;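 active = inhibition or corrected inhibition above about 18%, plus a signal ratio from 0.5 to 1.5, limit read from the data, passing the limit was not always enough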
aDG glyco act: alpha-DG glycosylation activation; Pro5-aDG cells, alpha-DG glycosylation AlphaScreen (IIH6); 0% Pro5, 100% B10-LARGE cell signal; 360,000 tested, 0.22% active; activation, % at 10 µM;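 active = activation of at least 8% versus controls, or a plate z-score of at least 8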;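 also: Pro5 are CHO cells carrying HIG-tagged alpha-DG that lacks glycosylation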
Tn6 DDE FP: disrupts Tn6 cyclic peptide binding to fibrin D-Dimer-E complex. P02675. Fibrin DD(E) TRITC-Tn6 fluorescence polarization displacement. inhibition, % at 8.3 µM. 370,000 tested, 0.21% active. AID 720509;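 active = inhibition above a per-campaign cutoff: mean of compounds within control limits plus 3 SD, cut at about 15% in these data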
Of the large screens only hits and unclear results are named; the others gave an inactive call.

C[N+](C)(CC#Cc1ccccc1)CC(=O)c1ccc(Cl)cc1	none
CC(C)C[C@@H](CNC(=O)OC(C)(C)C)NC(=O)c1nc[nH]c1C(=O)N[C@@H](CC(C)C)C(=O)CNC[C@H](CC(C)C)NC(=O)c1nc[nH]c1C(=O)N[C@@H](Cc1c[nH]c2ccccc12)C(=O)OC(C)(C)C	CendR NRP1 mod 22.8
COc1cc(Cn2nnc3ccccc32)cc(Br)c1O	CendR NRP1 mod 23.4
Nc1[nH]c(C(=O)c2ccccc2)c(-c2ccc(F)cc2)c1C(=O)c1c[nH]c2ccccc12	none (no result: CendR NRP1 mod, aDG glyco act)
Cc1ccccc1C(=O)N[C@H](C(=O)N1CCC[C@H]1C(=O)NC1CCCC1)C1CCCCC1	none (no result: CendR NRP1 mod, aDG glyco act)
C[N+](C)(CC#Cc1ccccc1)CC(=O)c1ccccc1	CendR NRP1 mod 42
COC(=O)[C@H]1CN(C(=O)c2ccccc2)C(=O)N1	CendR NRP1 mod 25
C=CCNC1=C(Cl)C(=O)c2ccccc2C1=O	aDG glyco act 9.7
O=C(COc1ccc(CNC[C@H]2O[C@@H](n3ccc(=O)[nH]c3=O)[C@H](O)[C@@H]2O)cc1)Nc1ccccn1	none
Cc1ccc(S(=O)(=O)N2[C@@H](c3ccc(Cl)cc3)C(C(=O)OC(C)(C)C)=CC[C@H]2c2ccc(Cl)c(Cl)c2)cc1	CendR NRP1 mod 30
CCc1ccc(-c2cc(C)no2)cc1S(=O)(=O)NCCc1ccc(OC)c(OC)c1	none
Clc1ccc(-c2nc3ccc(Cl)cn3c2Cc2ccsc2)cc1	none
C[C@H](CO)N1C[C@H](C)[C@@H](CN(C)S(=O)(=O)c2cccs2)Oc2ccc(NC(=O)CCC(F)(F)F)cc2C1=O	none
CCCN1CCN(C(=O)CCCNC(=O)Cn2cnc3sc(C)c(C)c3c2=O)CC1	CendR NRP1 mod 26
CC(C)n1c(NCCO)nc2ccccc21	CendR NRP1 mod 25.8
COc1ccc(C(=O)NCc2ccc3c(c2)OCO3)cc1	none
CSCCC(NC(=O)c1ccc(Cl)cc1Cl)C(=O)NCC(c1cccs1)N(C)C (configuration not stated)	CendR NRP1 mod 26
Cc1nc2ccc(S(=O)(=O)NCC(=O)N(C)Cc3ccccc3)cc2s1	CendR NRP1 mod 26
CCCCSC(=S)NC1CCS(=O)(=O)C1 (configuration not stated)	CendR NRP1 mod 25
O=S1(=O)CCOC[C@H](Cc2ccccc2)N1Cc1cccc(F)c1	CendR NRP1 mod 35
CC1CC1C(=O)N1CCC(Oc2cccnc2)CC1 (configuration not stated)	none (no result: CendR NRP1 mod, aDG glyco act)
O=C(CCCC(=O)NCC1CCCO1)NCC1CCCO1 (configuration not stated)	CendR NRP1 mod 26
O=C(NCCN1CCN(C(=O)c2cccc(OC(F)F)c2)CC1)c1cccc(OC(F)F)c1	CendR NRP1 mod 22
Cc1ccc(CNC(=O)c2c(-c3ccccc3Cl)noc2C)cc1	none
COc1ccc(/C=C/CN2CCC(C(=O)NC(c3ccc(F)cc3)c3ccc4ccccc4n3)CC2)cc1 (configuration not stated)	none
N#CCCN(C(=O)COC(=O)CSc1ccc(Cl)cc1)c1ccccc1	none
CCCc1nc2ccc(Cl)cn2c1Cc1ccsc1	CendR NRP1 mod 27.9
O=C(Nc1ccc2[nH]ccc2c1)c1cc(-c2ccc(Cl)cc2)nc2ccccc12	none (no result: CendR NRP1 mod, aDG glyco act)
CN(C)/C=N/c1ncc(C(=O)c2ccc3ccccc3c2)s1	none
Cc1cnc(C(=O)OCc2nc3ccsc3c(=O)[nH]2)cn1	none
CC(C)c1ccc(OCC(=O)NCc2ccccc2)cc1	CendR NRP1 mod 52
COc1ccc(C(=O)C2CC2c2ccc3c(c2)OCO3)cc1 (configuration not stated)	CendR NRP1 mod 28.2
CN1CCC(=NNC(=O)c2ccco2)CC1	CendR NRP1 mod 36.0
COc1ccc(NC(=O)C2Cc3ccccc3CN2C(=O)c2ccccc2)cn1 (configuration not stated)	CendR NRP1 mod 25
COc1ccc2nc3c(cc2c1)c(NC(=O)c1cccs1)nn3CC(C)C	CendR NRP1 mod 44.6
C#CCn1c(S(=O)(=O)Cc2ccc(C)cc2)nc(-c2ccccc2)c1-c1ccccc1	none
NC(=O)[C@H]1CC2(CC(c3cccc(NC(=O)CC(c4ccccc4)c4ccccc4)c3)=NO2)CN1C(=O)c1ccccc1C(=O)c1ccccc1 (some centres not stated)	none
O=C(NN=C1CCCCCCCCCCC1)c1ccccc1F	CendR NRP1 mod 28
COCc1c(C(=O)OCC(=O)NCCc2ccc(S(N)(=O)=O)cc2)oc2ccccc12	CendR NRP1 mod 20.8
COc1ccc(NC(=S)NNC(=O)CCn2cc([N+](=O)[O-])cn2)cc1	CendR NRP1 mod 30
CC(C)(C)OC(=O)[C@H](Cc1ccccc1)NC(=O)c1[nH]cnc1C(=O)N[C@@H](Cc1ccccc1)C(=O)OCc1ccccc1	none
CC(C)(SC(=S)N1CCCCCC1)C(=O)O	none
CC(=O)Nc1ccccc1C(=O)C(=O)O	CendR NRP1 mod 26
Cc1ccc(NS(=O)(=O)c2ccc(C(=O)NCc3cccnc3)cc2)cc1	CendR NRP1 mod 21
O=C(CSc1nccn1Cc1ccc(F)cc1)NC1CCCCC1	CendR NRP1 mod 25
Cc1cc(C)nc(NC(=S)N2CCN(c3ncc(C(F)(F)F)cc3Cl)CC2)c1	none (no result: CendR NRP1 mod, aDG glyco act)
CC(C)Cn1cnc2c(SCc3ccccc3F)nc(N)nc21	CendR NRP1 mod 26
Cc1ccc(Cl)cc1N1CCN(C(=O)C2CCN(S(=O)(=O)c3cccnc3)CC2)CC1	aDG glyco act 7.5
O=C(Nc1ccc(F)cc1)OCCN1CCN(Cc2ccccc2)CCC1=O	none
CC(C)(C)OC(=O)[C@H](CCCCN)NC(=O)c1[nH]cnc1C(=O)N[C@@H](Cc1ccccc1)C(=O)OCc1ccccc1	CendR NRP1 mod 27.7 (no result: DDE Tn7 FP inh, Tn6 DDE FP)
O=C(O)c1ccc(S(=O)(=O)/N=C2\C=C(Nc3ccccc3F)C(=O)c3ccccc32)cc1	CendR NRP1 mod 19
Cc1ccc(C(C#N)c2ccc(C(=O)c3ccc(F)cc3)cc2)cc1 (configuration not stated)	CendR NRP1 mod 33.4
Cn1c(=O)c2[nH]c(SCCN3CCOCC3)nc2n(C)c1=S	none
CC(C)c1ccc(S(=O)(=O)/N=C2\C=C(NS(=O)(=O)c3ccccc3)C(=O)c3ccccc32)cc1	CendR NRP1 mod 31
COc1ccc(C(C(=O)NC(C)(C)C)N(C(=O)CCC(=O)Nc2cc(C)on2)c2c(C)cccc2C)cc1 (configuration not stated)	CendR NRP1 mod 31
Oc1ccc(-c2nc3ncccn3c2Nc2ccc3c(c2)OCO3)cc1	CendR NRP1 mod 24
CC(C)(C)S(=O)N1C[C@@H]2CC(=O)C=C2[C@H]1CCO (some centres not stated)	none (no result: CendR NRP1 mod, aDG glyco act)
CCN1CCN(Cc2ccc(NC(=O)c3cc(NC(=O)C(=O)c4c[nH]c5ccccc45)cc(OC)c3)cc2C(F)(F)F)CC1	Tn6 DDE FP 44
O=C(NCc1ccccc1)C(c1cc2ccccc2o1)n1c(=O)c(-c2ccccc2)nc2ccccc21 (configuration not stated)	none
